Published values of several laboratories.
Each line is one published result; the experiments were not run side by side.
Target: Phosphorylase b kinase gamma catalytic chain, liver/testis isoform (PHKG2, Homo sapiens, UniProt P15735)
Residues used in one study (P15735 1-406): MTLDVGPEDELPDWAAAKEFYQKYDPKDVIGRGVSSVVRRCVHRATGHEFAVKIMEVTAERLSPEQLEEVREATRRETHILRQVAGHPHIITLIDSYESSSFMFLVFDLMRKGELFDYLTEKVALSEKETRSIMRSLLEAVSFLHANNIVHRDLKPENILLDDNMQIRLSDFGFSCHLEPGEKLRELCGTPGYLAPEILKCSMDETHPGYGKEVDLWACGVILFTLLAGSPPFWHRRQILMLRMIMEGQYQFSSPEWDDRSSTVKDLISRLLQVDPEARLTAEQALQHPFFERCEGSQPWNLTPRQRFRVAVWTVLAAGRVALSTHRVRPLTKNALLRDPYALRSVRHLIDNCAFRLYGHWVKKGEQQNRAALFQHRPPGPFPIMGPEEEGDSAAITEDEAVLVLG

CCN(CC)c1ccc(C2=NNC(=O)CC2C)cc1[N+](=O)[O-] (stereo not shown)  remaining activity (enzyme activity; inhibitor; 10 µM): 107%
CCN(CC)CCNC(=O)c1c(C)[nH]c(/C=C2\C(=O)Nc3ccc(F)cc32)c1C  inhibition (enzyme activity; inhibitor; 10 µM): 101%
O=C(Nc1cccnn1)N1CC(C/C=C/c2cncc(Oc3ccc(C(F)(F)F)cn3)n2)C1  remaining binding (cell-free assay; competition with immobilised ligand; 1 µM): 100%
Nc1nc(Nc2ccc(S(N)(=O)=O)cc2)nn1C(=O)c1c(F)cccc1F  remaining signal (cell-free assay; 0.5 µM): 102%
CO[C@@H](C)c1c(Nc2ccc([C@H](N(C)C(=O)C3CCS(=O)(=O)CC3)C(F)(F)F)cc2)cnc2cc(Cl)nn12  remaining binding (cell-free assay; competition with immobilised ligand; 1 µM): 96%
COc1cc(Cl)c(C(=O)N[C@@H](CN[C@H]2CC[C@@H](N)CC2)Cc2ccc(C#N)cc2)cc1-c1ccc(CN[C@H](C)c2ccc(C)cc2)o1  remaining activity (enzyme activity; inhibitor; 1 µM): 103%
CCCCN(CCCC)C(=O)CN1C[C@@H](c2cc(OC)c3c(c2)OCO3)[C@H](C(=O)O)[C@H]1CC(C)(C)CCC  remaining binding (cell-free assay; competition with immobilised ligand; 1 µM): 100%
O=C1NC(=O)c2cc(Nc3ccc(F)cc3)c(Nc3ccc(F)cc3)cc21  remaining signal (cell-free assay; 0.5 µM): 97.1%
CC(C)(C)c1nc2c(s1)c1nc(N)ncc1c1ccc(NS(=O)(=O)c3c(F)cccc3F)c(F)c12  remaining activity (enzyme activity; inhibitor; radiometric; 1 µM): 92%
Cn1nc(C(F)(F)F)cc1-c1cnc(N2CCc3cc(S(=O)(=O)Nc4c(F)cc(Cl)cc4F)cc(N4CCCC4=O)c32)nc1  remaining binding (cell-free assay; competition with immobilised ligand; 1 µM): 96%
CS(=O)(=O)CCNCc1ccc(-c2ccc3ncnc(Nc4ccc(OCc5cccc(F)c5)c(Cl)c4)c3c2)o1  remaining signal (cell-free assay; 0.5 µM): 99.5%
c1ccc(CNc2nc(N3CCOc4ccccc43)nc3c2CCCC3)cc1  inhibition (target engagement in cells; inhibitor; chemoproteomics; 20 mM): -2.7%
CC(C)(O)[C@H]1CC[C@H](Nc2ccc3ncc(-c4cccc(C(F)(F)F)c4)n3n2)CC1  remaining activity (enzyme activity; inhibitor; 1 µM): 99.4%
CC/C(=N\NC(=O)NCc1cccc(O)c1)c1ccc(O)c(C)c1O  inhibition (enzyme activity; inhibitor; 0.1 µM): -2.9%
Cc1ccc(C(=O)Nc2ccc(CN3CCN(C)CC3)c(C(F)(F)F)c2)cc1C#Cc1cnc2cccnn12  remaining activity (enzyme activity; inhibitor; 23.5 nM): 100%
O=C(Nc1cnn(-c2csc(C(=O)NC3COC3)c2)c1)Nc1ccccc1Cl  remaining activity (enzyme activity; inhibitor; 5 µM): 101%
CNC(=O)c1cc(Oc2ccc(NC(=O)Nc3ccc(Cl)c(C(F)(F)F)c3)cc2)ccn1  remaining signal (cell-free assay; 0.5 µM): 91.3%
CNc1cc(Oc2cc(C(=O)Nc3cc(N4CCN(C)CC4)cc(C(F)(F)F)c3)ccc2C)ncn1  inhibition (target engagement in cells; inhibitor; chemoproteomics; Huh-7; 1 µM): -18.1%
Nc1ncnc2occ(-c3ccc(NC(=O)Nc4cc(C(F)(F)F)ccc4F)cc3)c12  remaining signal (cell-free assay; inhibitor; 20 µM): 53%
COCCOc1nc(-c2ccc(Cl)nc2)nc2c1CN(C(=O)c1ncn3ccccc13)CC2  remaining binding (cell-free assay; competition with immobilised ligand; 0.1 µM): 100%
Cc1ccc(NC(=O)c2ccc(C)c(C(F)(F)F)c2)cc1C#Cc1nn(C2CCC(O)CC2)c2ncnc(N)c12 (stereo not shown)  remaining signal (cell-free assay; 10 µM): 113%
CC(C)CC(=O)N1CCc2nc(-c3ccc(Br)cc3)nc(N(C)Cc3ccccc3)c2C1  remaining binding (cell-free assay; competition with immobilised ligand; 0.1 µM): 100%
COc1ccc(COc2ccc(Cc3cnc(N)nc3N)cc2OC)cc1  remaining signal (cell-free assay; 0.5 µM): 106%
Cc1ccc(Nc2nccc(N(C)c3ccc4c(C)n(C)nc4c3)n2)cc1S(N)(=O)=O  inhibition (enzyme activity; inhibitor; 0.3 µM): -4%
CCC(=O)N[C@@H]1CC[C@H](C(=O)N(C)c2ccc(-c3nc4ccccc4o3)cc2)C1  remaining binding (cell-free assay; competition with immobilised ligand; 1 µM): 100%
COc1cc2ncnc(Nc3ccc(Oc4ccccc4)c(C)c3C)c2cc1OC  inhibition (enzyme activity; inhibitor; 1 µM): 2%
CNCc1ccccc1-c1csc([C@H](C)Nc2nc(C)nc3cc(OC)c(OC)cc23)c1  remaining binding (cell-free assay; competition with immobilised ligand; 1 µM): 100%
Cc1sc(C(=O)NC2COC2)cc1-n1cc(NC(=O)Nc2c(F)cccc2Cl)cn1  remaining activity (enzyme activity; inhibitor; 10 µM): 88.5%
